What is called pKd is −log10 of the Kd, conventionally taken in molar units.

The text below walks through data of paper PMC5697452 (ACS Chemical Biology, 2017).

One data set deals with COS-1 cells. In words: MTT cell viability, COS-1 cells. The data set is classed as cell-based, monkey. The note with it: 24 h. The procedure, abridged:
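COS-1 cells stably expressing vector control or proMMP-9 cDNA were treated 24 h with DMSO, 50 μM compound, or 100 nM staurosporine (positive control for acute toxicity). Viability was assessed by MTT.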

A further data set addresses APMA-activated MMP-9 (Homo sapiens, UniProt P14780). In words: Fluorogenic peptide assay of MMP-9 catalytic activity. Format: biochemical. The settings on record: 10 μM fluorogenic peptide, 2 h; for inhibition of MMP-9 catalytic activity: 50 μM compound. The procedure, abridged:
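Recombinant proMMP-9 was activated overnight at 37 °C in TNC buffer with 1 mM APMA. […] Fluorescence (ex 320/em 405 nm) was read every 10 min over 2 h.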

Data set [1] deals with HT1080 cells. In words: Immunofluorescence of HT1080 cells. The data set is classed as cell-based, human. The note with it: for MMP-9 cell surface localization: 50 μM; for formation of FAK and PAX adhesion junctions: 50 μM overnight. The procedure, abridged: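 HT1080 cells were fixed in 4% paraformaldehyde/PBS and blocked in 5% BSA/PBS. Staining used anti-MMP-9 (anti-rabbit Alexa 488) with anti-α4 and/or anti-β1 integrin (anti-mouse Alexa 568), or anti-p-FAK Tyr576/577 (Alexa 568) and anti-p-PAX Tyr118 (Alexa 488). Nuclei were counterstained with DAPI, and images were taken by two-photon laser-scanning confocal microscopy.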

In data set [2] the test system is HT1080 cells. In words: Cellular adhesion assay on collagen or fibronectin. The data set is classed as cell-based, human. The settings on record: 30 min at 37 °C. The procedure, abridged: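 HT1080 cells seeded in 96-well plates coated with a thin layer of collagen or fibronectin (5 μg/mL in PBS). Cells were held 30 min at 37 °C with test compound. Wells were then washed and the cells fixed in 4% paraformaldehyde and stained with DAPI. Adherent cells were imaged and counted automatically.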

The subject of data set [3] is HT1080 fibrosarcoma cells. In words: Two-dimensional dot migration assay, HT1080 cells. The data set is classed as cell-based, human. The note with it: 50 µM, relative to control groups.
Another data set concerns closely related MMPs. The note with it: cited from earlier work.
The test system of a further data set is MMP-9. The settings on record: cited from earlier work.
Data set [4] has as its system proMMP-9-mediated cancer cell migration. The note with it: in vitro; cited from earlier work.
In another data set the test system is cancer metastasis. The settings on record: in vivo mouse xenograft model; cited from earlier work.
The subject of data set [5] is HT1080 cells on chicken embryo CAM. Put plainly: Chorioallantoic membrane. The data set is classed as in vivo. The note with it: final concentration estimated 0.5 μM, 4-day incubation, vs DMSO and 1f. The procedure, abridged:
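Fertilized white chicken eggs were incubated 3 days at 37 °C and 70% humidity, then cultured ex ovo in Petri dishes. HT1080 cells adsorbed onto a gelatin sponge were implanted on the CAM. Compound was added from a 100 μM stock (estimated final 0.5 μM); DMSO served as control. Blood vessels surrounding the sponge were counted on day 4 at 37 °C.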

Data set [6] shares this test system. In words: Chorioallantoic membrane. Format: in vivo. The settings on record: final concentration estimated 0.5 μM, 7-day incubation, vs DMSO and 1f. The procedure, abridged: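 Ex ovo chick embryos were inoculated at day 10 with pretreated GFP-expressing HT1080 cells in a 3 mg/mL collagen solution seeded atop the CAM. Compound was added from a 100 μM stock (estimated final 0.5 μM), with DMSO control. After 7 days at 37 °C, CAM segments were formalin-fixed, OCT-embedded, cut at 6 μm and H&E stained. GFP+ cells were scored by fluorescence microscopy.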

Data set [7] has as its system EGFR, AKT, Erk1/2, Src, FAK, PAX phosphorylation. In words: Immunoblot of downstream signaling phosphorylation in HT1080 cells. The data set is classed as cell-based, human. The settings on record: 50 μM. The procedure, abridged: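 HT1080 cells transiently expressing Myc-tagged MMP-9 were treated with 50 μM compound. Lysates were run on 10% SDS-PAGE and immunoblotted for phospho-Src Tyr418, phospho-FAK Tyr576/577 and phospho-PAX Tyr118.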
Background: Immunoblotting shows a protein as a band on a membrane.

Data set [8] relates to proMMP-2 expressing COS-1 cells. Put plainly: Two-dimensional dot migration assay, COS-1 cells expressing proMMP-2. Format: cell-based, monkey. The note with it: 50 μM. The procedure, abridged: (§1)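 COS-1 cells expressed vector pQCXIP, proMMP-2, proMMP-9 or proMMP-14 (polyethylenimine transfection, 48 h at 37 °C); expression was checked by immunoblot of lysates and serum-free medium. Cells were mixed 1:1 with neutralized type I collagen (3 mg/mL) on ice, and 1 μL dots (1 × 10^7 cells/mL) were set. Dots were covered with complete medium ± 50 μM compound for 18 h, then fixed and DAPI-stained, and migrated cells were counted.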

Data set [9] deals with T1, proMMP-9 (Homo sapiens, UniProt P14780). In words: Tryptophan fluorescence blue-shift binding assay with proMMP-9.
T1 sequence (P14780 20-707 limits assumed): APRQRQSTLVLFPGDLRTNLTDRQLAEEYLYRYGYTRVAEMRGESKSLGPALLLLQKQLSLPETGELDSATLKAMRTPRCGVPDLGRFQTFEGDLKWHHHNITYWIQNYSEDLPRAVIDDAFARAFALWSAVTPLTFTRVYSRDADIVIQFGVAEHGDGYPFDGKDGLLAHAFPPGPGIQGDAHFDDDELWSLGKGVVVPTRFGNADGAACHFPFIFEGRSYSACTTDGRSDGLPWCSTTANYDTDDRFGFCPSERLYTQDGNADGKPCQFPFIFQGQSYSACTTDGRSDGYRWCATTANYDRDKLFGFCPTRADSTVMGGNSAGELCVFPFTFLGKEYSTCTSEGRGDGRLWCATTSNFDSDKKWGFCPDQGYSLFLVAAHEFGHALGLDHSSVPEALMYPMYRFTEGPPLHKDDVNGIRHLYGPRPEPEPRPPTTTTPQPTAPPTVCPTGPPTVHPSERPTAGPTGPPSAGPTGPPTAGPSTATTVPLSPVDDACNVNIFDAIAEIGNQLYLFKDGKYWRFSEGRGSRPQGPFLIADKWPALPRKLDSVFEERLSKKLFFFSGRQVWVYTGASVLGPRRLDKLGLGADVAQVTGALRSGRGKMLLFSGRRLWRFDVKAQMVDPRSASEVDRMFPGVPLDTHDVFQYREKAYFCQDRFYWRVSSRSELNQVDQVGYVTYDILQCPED
Data set [10] relates to HT1080 fibrosarcoma cells. In words: Chronic toxicity in HT1080 fibrosarcoma cells. The settings on record: 100 μM, retreated every 3 days for 9 days; data not shown. The data set is classed as cell-based, human. The procedure, abridged: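 HT1080 cells were cultured in complete medium with or without compound, with medium and compound replaced repeatedly over 9 days. Viability was measured daily by MTT: 4 h at 37 °C, then formazan solubilised and absorbance read at 570 nm.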

For the next data set, the system named is proMMP-9/MMP-2PEX. Put plainly: Tryptophan fluorescence binding assay with chimera proMMP-9/MMP-2PEX. Further details: species or system human. The note with it: chimera with MMP-2 PEX domain, 0.5 μM. The procedure, abridged: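 Purified recombinant chimera (0.5 μM) was titrated with test compound in TNC buffer (50 mM Tris-HCl, 10 mM CaCl2, pH 7.5). A buffer-only addition served as the protein stability control. After each addition the sample was stirred 1 min at RT, excited at 280 nm, and scanned 300–425 nm, averaging three scans. Kd was fitted to ΔF/ΔFMax, where ΔF is the emission shift in nm.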

Data set [11] has as its system EGFR-CD44 and EGFR-β1 integrin. In words: Co-immunoprecipitation of endogenous EGFR in HT1080 cells. Format: cell-based, human. The note with it: 50 μM.
Data set [12] has as its system proMMP-14 expressing COS-1 cells. Put plainly: Two-dimensional dot migration assay, COS-1 cells expressing proMMP-14. The settings on record: 50 μM. Format: cell-based, monkey. The procedure, abridged:
as §1

For another data set, the target named is T2, proMMP-2 (Homo sapiens, UniProt P08253).
T2 sequence (P08253 30-660 limits assumed): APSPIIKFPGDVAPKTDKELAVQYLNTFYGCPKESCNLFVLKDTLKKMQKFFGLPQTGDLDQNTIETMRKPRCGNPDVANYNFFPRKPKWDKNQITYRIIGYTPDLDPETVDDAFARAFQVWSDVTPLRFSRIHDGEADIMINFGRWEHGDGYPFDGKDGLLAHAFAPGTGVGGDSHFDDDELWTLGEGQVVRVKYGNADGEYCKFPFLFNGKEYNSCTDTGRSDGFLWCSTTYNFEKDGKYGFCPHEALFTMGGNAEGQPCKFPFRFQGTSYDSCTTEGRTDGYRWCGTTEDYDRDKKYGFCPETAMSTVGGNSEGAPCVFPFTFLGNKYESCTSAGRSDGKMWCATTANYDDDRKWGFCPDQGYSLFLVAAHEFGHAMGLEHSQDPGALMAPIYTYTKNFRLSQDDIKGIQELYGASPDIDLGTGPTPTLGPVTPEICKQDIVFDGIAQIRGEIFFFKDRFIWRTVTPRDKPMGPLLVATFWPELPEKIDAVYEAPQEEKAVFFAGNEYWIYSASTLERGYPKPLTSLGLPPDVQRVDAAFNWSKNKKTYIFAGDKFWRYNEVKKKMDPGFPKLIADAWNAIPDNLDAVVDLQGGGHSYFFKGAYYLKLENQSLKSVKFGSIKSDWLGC
In words: Saturated transfer difference. The data set is classed as binding. The settings on record: compound:protein 38:1 (300 µM:8 µM), 4 °C.

Data set [13] deals with T1, proMMP-9. Put plainly: Saturated transfer difference. The note with it: compound:protein 38:1 (300 µM:8 µM), 4 °C. Format: binding.

pKd: −log10 of the molar value. Entries after “also recorded” stand apart in the source; their conditions may differ.

APMA-activated MMP-9, sequence (P14780 107-707 limits assumed): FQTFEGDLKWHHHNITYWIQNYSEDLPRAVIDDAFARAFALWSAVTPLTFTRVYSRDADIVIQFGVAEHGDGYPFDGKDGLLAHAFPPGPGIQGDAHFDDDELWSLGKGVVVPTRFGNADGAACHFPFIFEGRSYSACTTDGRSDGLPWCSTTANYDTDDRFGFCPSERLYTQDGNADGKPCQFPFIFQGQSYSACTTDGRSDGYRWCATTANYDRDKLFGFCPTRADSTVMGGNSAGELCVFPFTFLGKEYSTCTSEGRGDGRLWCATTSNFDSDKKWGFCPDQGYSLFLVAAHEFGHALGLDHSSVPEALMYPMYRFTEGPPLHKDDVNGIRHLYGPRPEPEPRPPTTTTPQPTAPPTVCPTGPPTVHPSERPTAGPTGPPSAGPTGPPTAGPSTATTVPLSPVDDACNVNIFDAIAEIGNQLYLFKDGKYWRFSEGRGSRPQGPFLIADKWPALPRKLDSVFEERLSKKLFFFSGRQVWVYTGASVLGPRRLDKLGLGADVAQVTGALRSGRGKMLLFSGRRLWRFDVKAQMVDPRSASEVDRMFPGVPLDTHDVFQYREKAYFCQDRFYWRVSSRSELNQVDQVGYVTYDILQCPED

Turning to `CN[C@@H]1C[C@H]2O[C@@](C)([C@@H]1OC)n1c3ccccc3c3c4c(c5c6ccccc6n2c5c31)C(=O)NC4` [STS, staurosporine, reference compound], the cell death result in the data set on COS-1 cells (100 nM, positive control) is “Significant cell death”.
As for `CNC(=O)[C@@H](NC(=O)[C@H](CC(C)C)[C@H](O)C(=O)NO)C(C)(C)C` [Marimastat, reference compound], the “substrate cleavage by activated MMP-9” value at APMA-activated MMP-9 (250 nM Marimastat) is on record as “no substrate cleavage was observed”. Moreover, in the data set on HT1080 cells [1] (80 nM marimastat), the “formation of focal adhesion contact sites” value is “did not prevent the formation of focal adhesion contact sites”. Moreover, in the data set with HT1080 cells [2] (80 nM Marimastat), the “cell adhesion to collagen or fibronectin” value is given as “no observable effect on cell attachment”.
For the compound `CCCc1cc(=O)nc(SCC(=O)Nc2ccc(OC(F)F)cc2)[nH]1` [Compound 1a, N-(4-Difluoromethoxyphenyl)-2-(4-oxo-6-propyl-1,4-dihydropyrimidin-2-ylthio)acetamide], the “inhibition of MMP-9 catalytic activity” value against APMA-activated MMP-9 is recorded as “No inhibition of the catalytic activity was observed”. Also, in data set [3], the inhibition of migration result is reported as “the same inhibition potency was observed”. In addition, in the data set on HT1080 cells [1], the “MMP-9 cell surface localization” value is “loss of MMP-9 from the cell surface”; the “formation of FAK and PAX adhesion junctions” value was “decrease in the formation of FAK and PAX adhesion junctions”. Moreover, in the data set with closely related MMPs, the “binding to closely related MMPs” value is on record as “does not bind to closely related MMPs”. The “inhibition of MMP-9 enzymatic activity” value in the data set with MMP-9 is on record as “did not inhibit MMP-9 enzymatic activity”. In data set [4], the “proMMP-9-mediated cancer cell migration and proliferation” value was “inhibited proMMP-9-mediated cancer cell migration and proliferation”. Further, in the data set on cancer metastasis, the cancer metastasis entry is given as “effectively prevented cancer metastasis”. The “cell adhesion to collagen or fibronectin” value in the data set on HT1080 cells [2] (50 µM) is listed as “inhibited cellular adhesion”. Further, the “angiogenic potential of HT1080 cells (neovascularization)” value in data set [5] was “significantly reduced the angiogenic potential”. In [6], the “invasion of CAM tissue by HT1080 cells” value is on record as “reduced invasion of CAM tissue”. Besides, the “phosphorylation of Src Tyr418 and downstream FAK Tyr576/577 and PAX Tyr118” value in [7] is recorded as “reduced Src^Tyr418 phosphorylation”.
Turning to `O=C(CCCSc1nc2c(c(=O)[nH]1)CCCC2)Nc1ccc(F)cc1` [Compound 3c, N-(4-Fluorophenyl)-4-(4-oxo-3,4,5,6,7,8-hexahydroquinazolin-2-ylthio)butanamide], in [8], the “inhibition of proMMP-2 mediated cell migration” value is “lack of inhibition”. For the same compound, the “inhibition of MMP-9 catalytic activity” value against APMA-activated MMP-9 is given as “No inhibition of the catalytic activity was observed”. Besides, the inhibition of migration entry in [3] was “the same inhibition potency was observed”. The “binding affinity relative to parent compound 1a” value at proMMP-9 [9] (Kd comparison) is recorded as “four times tighter”. Further, the “maximal λMax shift” value on proMMP-9 [9] (after treatment with 25 μM inhibitor, ex 280 nm) is 9 nm. The pKd on proMMP-9 [9] (tryptophan fluorescence, purified recombinant proMMP-9 0.5 μM, TNC buffer pH 7.5) is 6.49. Moreover, in the data set on HT1080 cells [1], the “MMP-9 cell surface localization” value is on record as “loss of MMP-9 from the cell surface”; the “formation of FAK and PAX adhesion junctions” value was “decrease in the formation of FAK and PAX adhesion junctions”. Also, in data set [10], the “cell death (chronic toxicity)” value is “No cell death was observed”. Also, the “shift in tryptophan fluorescence upon titration” value with proMMP-9/MMP-2PEX is “no shift in fluorescence was observed”. Besides, in [11], the “interaction between EGFR-CD44 and EGFR-β1 integrin” value is “Decreased interaction between EGFR-CD44 and EGFR-β1 integrin”. In the data set on HT1080 cells [2] (50 µM), the “cell adhesion to collagen or fibronectin” value is on record as “inhibited cellular adhesion”. In addition, the “inhibition of proMMP-14 mediated cell migration” value in data set [12] is on record as “lack of inhibition”. Besides, the “decrease in cell growth” value with COS-1 cells (50 μM, nonstatistically significant) is listed as 8%. Also, the “angiogenic potential of HT1080 cells (neovascularization)” value in [5] was “reduces angiogenesis; also recorded: significantly reduced the angiogenic potential”. Further, the “STD NMR peaks” value at proMMP-2 is “not in the presence of proMMP-2”. In addition, the “invasion of CAM tissue by HT1080 cells” value in data set [6] was “blocks cancer cell invasion of the basement membrane; also recorded: reduced invasion of CAM tissue”. Also, the “STD NMR peaks” value on proMMP-9 [13] was “STD peaks were observed in the presence of proMMP-9”. In addition, the “phosphorylation of Src Tyr418 and downstream FAK Tyr576/577 and PAX Tyr118” value in data set [7] is reported as “reduced Src^Tyr418 phosphorylation”.
